Positions of bridges follow the written chain, without caps; N, C: chain ends. Residues, ends and D or L forms follow the SMILES beside them.
Key:
[1] = molecular target: Sodium channel protein type 5 subunit alpha (Homo sapiens, UniProt Q14524); assay: Inhibition of human Nav1.5 expressed in HEK293 cells assessed as inward peak current by ion-works quattro patch clamp electrophysiology method; assay type: cell-based
Method in brief: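 Stable HEK293 line expressing human NaV1.5, recorded by population patch clamp on the IonWorks Quattro.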

[2] = molecular target: Sodium channel protein type 9 subunit alpha (Homo sapiens, UniProt Q15858); assay: Inhibition of human Nav1.7 expressed in HEK293 cells assessed as inward peak current by ion-works quattro patch clamp electrophysiology method; assay type: cell-based
Chain of Sodium channel protein type 9 subunit alpha (Q15858 whole entry): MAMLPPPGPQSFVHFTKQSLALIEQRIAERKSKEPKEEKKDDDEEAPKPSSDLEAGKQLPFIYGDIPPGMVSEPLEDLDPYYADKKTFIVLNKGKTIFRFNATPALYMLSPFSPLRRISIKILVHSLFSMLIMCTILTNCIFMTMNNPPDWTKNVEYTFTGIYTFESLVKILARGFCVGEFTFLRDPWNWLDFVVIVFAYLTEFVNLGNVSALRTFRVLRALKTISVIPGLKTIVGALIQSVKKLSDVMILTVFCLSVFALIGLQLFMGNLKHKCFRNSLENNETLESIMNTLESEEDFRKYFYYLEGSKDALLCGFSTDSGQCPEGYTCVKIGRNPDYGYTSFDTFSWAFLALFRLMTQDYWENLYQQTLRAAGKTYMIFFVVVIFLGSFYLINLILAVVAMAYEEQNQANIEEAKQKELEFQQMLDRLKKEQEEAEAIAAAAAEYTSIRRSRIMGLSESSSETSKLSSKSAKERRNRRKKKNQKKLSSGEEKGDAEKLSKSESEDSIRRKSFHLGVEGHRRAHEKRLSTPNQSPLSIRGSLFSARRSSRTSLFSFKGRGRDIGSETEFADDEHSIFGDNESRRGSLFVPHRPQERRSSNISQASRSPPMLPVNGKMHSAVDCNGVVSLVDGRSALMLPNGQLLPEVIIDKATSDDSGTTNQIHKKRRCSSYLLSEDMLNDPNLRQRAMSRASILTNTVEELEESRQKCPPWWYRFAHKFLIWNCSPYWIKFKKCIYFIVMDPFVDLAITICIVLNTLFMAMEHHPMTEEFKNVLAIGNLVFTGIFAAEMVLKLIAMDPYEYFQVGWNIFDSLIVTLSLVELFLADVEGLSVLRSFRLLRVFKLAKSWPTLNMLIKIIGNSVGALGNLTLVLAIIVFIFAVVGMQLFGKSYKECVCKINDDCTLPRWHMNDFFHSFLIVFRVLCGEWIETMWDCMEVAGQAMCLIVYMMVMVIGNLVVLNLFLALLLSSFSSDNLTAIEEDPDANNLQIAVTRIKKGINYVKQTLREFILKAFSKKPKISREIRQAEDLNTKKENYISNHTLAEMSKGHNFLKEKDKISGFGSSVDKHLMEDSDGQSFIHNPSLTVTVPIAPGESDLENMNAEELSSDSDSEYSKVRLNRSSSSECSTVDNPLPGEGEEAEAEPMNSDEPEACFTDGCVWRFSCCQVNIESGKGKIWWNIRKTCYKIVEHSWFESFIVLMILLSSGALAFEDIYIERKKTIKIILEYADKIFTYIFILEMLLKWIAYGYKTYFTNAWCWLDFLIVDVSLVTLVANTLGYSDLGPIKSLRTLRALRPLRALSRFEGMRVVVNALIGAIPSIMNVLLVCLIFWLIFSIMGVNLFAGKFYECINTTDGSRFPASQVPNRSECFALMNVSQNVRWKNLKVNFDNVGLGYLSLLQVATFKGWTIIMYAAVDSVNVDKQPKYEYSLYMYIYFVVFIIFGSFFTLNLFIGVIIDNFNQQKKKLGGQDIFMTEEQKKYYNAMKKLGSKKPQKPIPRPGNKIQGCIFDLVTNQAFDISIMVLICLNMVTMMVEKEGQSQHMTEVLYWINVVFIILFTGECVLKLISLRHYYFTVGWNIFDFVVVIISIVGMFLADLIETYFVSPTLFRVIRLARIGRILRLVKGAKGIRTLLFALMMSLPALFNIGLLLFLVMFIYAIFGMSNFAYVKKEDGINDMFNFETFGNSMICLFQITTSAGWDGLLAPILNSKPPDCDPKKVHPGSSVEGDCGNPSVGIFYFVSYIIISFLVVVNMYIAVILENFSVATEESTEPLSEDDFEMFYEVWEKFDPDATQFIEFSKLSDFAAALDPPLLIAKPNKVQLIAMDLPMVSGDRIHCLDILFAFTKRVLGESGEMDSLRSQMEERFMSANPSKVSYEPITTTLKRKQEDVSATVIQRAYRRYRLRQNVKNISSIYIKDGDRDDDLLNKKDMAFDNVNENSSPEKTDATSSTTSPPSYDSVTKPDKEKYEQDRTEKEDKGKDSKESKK

Chain of Sodium channel protein type 5 subunit alpha (Q14524 whole entry): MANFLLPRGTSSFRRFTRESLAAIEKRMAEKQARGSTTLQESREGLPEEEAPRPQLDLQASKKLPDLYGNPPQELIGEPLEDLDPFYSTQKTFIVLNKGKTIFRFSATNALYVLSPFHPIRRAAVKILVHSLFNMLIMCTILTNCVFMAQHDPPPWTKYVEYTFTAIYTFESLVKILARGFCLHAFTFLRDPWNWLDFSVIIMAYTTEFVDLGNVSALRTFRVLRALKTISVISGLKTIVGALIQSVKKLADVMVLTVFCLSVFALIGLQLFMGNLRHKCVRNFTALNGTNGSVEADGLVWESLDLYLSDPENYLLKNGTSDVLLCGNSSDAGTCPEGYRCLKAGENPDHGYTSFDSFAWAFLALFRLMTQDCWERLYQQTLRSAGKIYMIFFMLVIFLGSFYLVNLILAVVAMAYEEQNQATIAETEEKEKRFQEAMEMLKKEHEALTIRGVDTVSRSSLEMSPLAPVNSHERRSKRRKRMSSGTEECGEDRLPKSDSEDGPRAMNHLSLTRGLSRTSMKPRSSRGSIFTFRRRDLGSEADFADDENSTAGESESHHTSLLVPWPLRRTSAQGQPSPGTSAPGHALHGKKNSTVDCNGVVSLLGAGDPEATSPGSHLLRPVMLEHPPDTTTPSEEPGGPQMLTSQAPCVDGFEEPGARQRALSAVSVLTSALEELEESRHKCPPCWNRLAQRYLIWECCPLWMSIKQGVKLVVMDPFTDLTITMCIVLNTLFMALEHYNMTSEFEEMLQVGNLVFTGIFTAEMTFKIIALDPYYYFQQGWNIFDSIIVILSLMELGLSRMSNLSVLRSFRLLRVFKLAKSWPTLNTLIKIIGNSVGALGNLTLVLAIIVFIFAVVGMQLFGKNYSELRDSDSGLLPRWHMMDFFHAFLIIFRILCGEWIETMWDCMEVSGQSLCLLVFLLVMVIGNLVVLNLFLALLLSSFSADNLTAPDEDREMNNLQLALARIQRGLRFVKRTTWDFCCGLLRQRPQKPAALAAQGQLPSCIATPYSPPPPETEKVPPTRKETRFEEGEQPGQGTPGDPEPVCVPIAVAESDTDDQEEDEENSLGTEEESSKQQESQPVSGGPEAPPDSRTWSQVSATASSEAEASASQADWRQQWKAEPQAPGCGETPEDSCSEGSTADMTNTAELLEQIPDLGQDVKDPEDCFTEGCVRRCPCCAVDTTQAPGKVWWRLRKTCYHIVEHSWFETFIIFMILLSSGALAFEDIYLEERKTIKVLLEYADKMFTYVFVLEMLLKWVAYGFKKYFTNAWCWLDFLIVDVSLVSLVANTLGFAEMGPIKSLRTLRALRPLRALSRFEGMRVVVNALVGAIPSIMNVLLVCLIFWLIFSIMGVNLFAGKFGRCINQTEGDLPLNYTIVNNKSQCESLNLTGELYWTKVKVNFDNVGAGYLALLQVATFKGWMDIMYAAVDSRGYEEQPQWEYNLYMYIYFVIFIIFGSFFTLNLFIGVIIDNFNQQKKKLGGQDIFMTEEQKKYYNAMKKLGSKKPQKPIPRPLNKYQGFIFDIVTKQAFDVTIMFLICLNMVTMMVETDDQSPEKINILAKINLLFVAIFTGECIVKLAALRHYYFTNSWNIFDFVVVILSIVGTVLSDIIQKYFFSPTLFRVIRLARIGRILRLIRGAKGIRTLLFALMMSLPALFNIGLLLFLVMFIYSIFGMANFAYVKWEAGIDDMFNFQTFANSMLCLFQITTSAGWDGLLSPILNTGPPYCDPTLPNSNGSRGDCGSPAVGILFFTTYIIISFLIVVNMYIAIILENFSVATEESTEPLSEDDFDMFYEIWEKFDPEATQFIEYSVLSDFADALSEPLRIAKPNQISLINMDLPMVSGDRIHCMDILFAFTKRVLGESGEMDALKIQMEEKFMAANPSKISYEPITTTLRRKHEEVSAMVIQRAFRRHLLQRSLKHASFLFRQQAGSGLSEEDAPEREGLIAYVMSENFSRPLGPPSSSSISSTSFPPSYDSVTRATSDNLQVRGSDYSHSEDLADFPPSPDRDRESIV

Row | Compound | IC50 [1] [µM] | IC50 [2] [µM]
1 | CC[C@H](C)[C@@H]1NC(=O)[C@@H]2CSSC[C@@H]3NC(=O)[C@H](C(C)C)NC(=O)[C@H](CC(C)C)NC(=O)[C@H](CC(N)=O)NC(=O)[C@@H]4CCCN4C(=O)[C@H](CCCNC(=N)N)NC(=O)[C@H](CSSC[C@H](NC(=O)[C@@H](N)CC(=O)O)C(=O)N[C@@H](CC(C)C)C(=O)NCC(=O)N[C@@H](Cc4ccccc4)C(=O)N[C@@H](CCSC)C(=O)N[C@@H](CCCNC(=N)N)C(=O)N[C@@H](CCCCN)C(=O)N2)NC(=O)[C@H](CSSC[C@@H](C(=O)N[C@@H](CCCCN)C(=O)N[C@@H](Cc2ccc(O)cc2)C(=O)N[C@H](C(=O)N[C@@H](CCC(=O)O)C(N)=O)C(C)C)NC(=O)[C@H](Cc2c[nH]c4ccccc24)NC(=O)[C@H](CCCCN)NC(=O)[C@H](Cc2cnc[nH]2)NC(=O)[C@H]([C@@H](C)O)NC(=O)[C@H](CCCNC(=N)N)NC(=O)[C@H](CO)NC3=O)NC(=O)[C@H](CCCCN)NC(=O)[C@H](CC(=O)O)NC(=O)[C@H](CC(N)=O)NC(=O)[C@H](CC(=O)O)NC(=O)[C@@H]2CCCN2C1=O (H-DCLGFMRKCIPDNDKCCRPNLVCSRTHKWCKYVE-NH2; disulfide 2-17, 9-23, 16-30) | > 5 | > 5
2 | CC[C@H](C)[C@@H]1NC(=O)[C@@H]2CSSC[C@@H]3NC(=O)[C@H](C(C)C)NC(=O)[C@H](CC(C)C)NC(=O)[C@H](CC(N)=O)NC(=O)[C@@H]4CCCN4C(=O)[C@H](CCCNC(=N)N)NC(=O)[C@H](CSSC[C@H](NC(=O)[C@@H](N)CC(=O)O)C(=O)N[C@@H](CC(C)C)C(=O)NCC(=O)N[C@@H](Cc4ccccc4)C(=O)N[C@@H](CCSC)C(=O)N[C@@H](CCCNC(=N)N)C(=O)N[C@@H](CCCCN)C(=O)N2)NC(=O)[C@H](CSSC[C@@H](C(=O)N[C@@H](CCC(=O)O)C(=O)N[C@@H](Cc2ccc(O)cc2)C(=O)N[C@H](C(=O)N[C@@H](Cc2ccccc2)C(N)=O)C(C)C)NC(=O)[C@H](Cc2c[nH]c4ccccc24)NC(=O)[C@H](CCCCN)NC(=O)[C@H](Cc2cnc[nH]2)NC(=O)[C@H]([C@@H](C)O)NC(=O)[C@H](CCCNC(=N)N)NC(=O)[C@H](CO)NC3=O)NC(=O)[C@H](CCCCN)NC(=O)[C@H](CC(=O)O)NC(=O)[C@H](CC(N)=O)NC(=O)[C@H](CC(=O)O)NC(=O)[C@@H]2CCCN2C1=O (H-DCLGFMRKCIPDNDKCCRPNLVCSRTHKWCEYVF-NH2; disulfide 2-17, 9-23, 16-30) | > 5 | > 5
3 | CC[C@H](C)[C@@H]1NC(=O)[C@@H]2CSSC[C@@H]3NC(=O)[C@H](C(C)C)NC(=O)[C@H](CC(C)C)NC(=O)[C@H](CC(N)=O)NC(=O)[C@@H]4CCCN4C(=O)[C@H](CCCNC(=N)N)NC(=O)[C@H](CSSC[C@H](NC(=O)[C@@H](N)CC(=O)O)C(=O)N[C@@H](CC(C)C)C(=O)NCC(=O)N[C@@H](CCC(=O)O)C(=O)N[C@@H](CCSC)C(=O)N[C@@H](CCCNC(=N)N)C(=O)N[C@@H](CCCCN)C(=O)N2)NC(=O)[C@H](CSSC[C@@H](C(=O)N[C@@H](CCCCN)C(=O)N[C@@H](Cc2ccc(O)cc2)C(=O)N[C@H](C(=O)N[C@@H](Cc2ccccc2)C(N)=O)C(C)C)NC(=O)[C@H](Cc2c[nH]c4ccccc24)NC(=O)[C@H](CCCCN)NC(=O)[C@H](Cc2cnc[nH]2)NC(=O)[C@H]([C@@H](C)O)NC(=O)[C@H](CCCNC(=N)N)NC(=O)[C@H](CO)NC3=O)NC(=O)[C@H](CCCCN)NC(=O)[C@H](CC(=O)O)NC(=O)[C@H](CC(N)=O)NC(=O)[C@H](CC(=O)O)NC(=O)[C@@H]2CCCN2C1=O (H-DCLGEMRKCIPDNDKCCRPNLVCSRTHKWCKYVF-NH2; disulfide 2-17, 9-23, 16-30) | > 5 | > 5
4 | CC[C@H](C)[C@@H]1NC(=O)[C@@H]2CSSC[C@@H]3NC(=O)[C@H](C(C)C)NC(=O)[C@H](CC(C)C)NC(=O)[C@H](CC(N)=O)NC(=O)[C@@H]4CCCN4C(=O)[C@H](CCCNC(=N)N)NC(=O)[C@H](CSSC[C@H](NC(=O)[C@H](CC(=O)O)NC(=O)[C@@H](N)Cc4c[nH]c5ccccc45)C(=O)N[C@@H](CC(C)C)C(=O)NCC(=O)N[C@@H](Cc4ccccc4)C(=O)N[C@@H](CCSC)C(=O)N[C@@H](CCCNC(=N)N)C(=O)N[C@@H](CCCCN)C(=O)N2)NC(=O)[C@H](CSSC[C@@H](C(=O)N[C@@H](CCCCN)C(=O)N[C@@H](Cc2ccc(O)cc2)C(=O)N[C@H](C(=O)N[C@@H](Cc2ccccc2)C(N)=O)C(C)C)NC(=O)[C@H](Cc2c[nH]c4ccccc24)NC(=O)[C@H](CCCCN)NC(=O)[C@H](Cc2cnc[nH]2)NC(=O)[C@H]([C@@H](C)O)NC(=O)[C@H](CCCNC(=N)N)NC(=O)[C@H](CO)NC3=O)NC(=O)[C@H](CCCCN)NC(=O)[C@H](CC(=O)O)NC(=O)[C@H](CC(N)=O)NC(=O)[C@H](CC(=O)O)NC(=O)[C@@H]2CCCN2C1=O | > 5 | 0.2
5 | CSCC[C@@H]1NC(=O)[C@H](Cc2ccccc2)NC(=O)CNC(=O)[C@H](CC(C)C)NC(=O)[C@@H](NC(=O)[C@@H](N)CC(=O)O)CSSC[C@@H]2NC(=O)[C@@H]3CSSC[C@@H](C(=O)N[C@@H](CCCCN)C(=O)N[C@@H](Cc4ccc(O)cc4)C(=O)N[C@H](C(=O)N[C@@H](Cc4ccccc4)C(N)=O)C(C)C)NC(=O)[C@H](Cc4c[nH]c5ccccc45)NC(=O)[C@H](CCCCN)NC(=O)[C@H](Cc4cnc[nH]4)NC(=O)[C@H]([C@@H](C)O)NC(=O)[C@H](CCCNC(=N)N)NC(=O)[C@H](CO)NC(=O)[C@H](CSSC[C@H](NC(=O)[C@H](CCCCN)NC(=O)[C@H](CCCNC(=N)N)NC1=O)C(=O)N[C@@H](Cc1cc4ccccc4[nH]1)C(=O)N1CCC[C@H]1C(=O)N[C@@H](CC(=O)O)C(=O)N[C@@H](CC(N)=O)C(=O)N[C@@H](CC(=O)O)C(=O)N[C@@H](CCCCN)C(=O)N3)NC(=O)[C@H](C(C)C)NC(=O)[C@H](CC(C)C)NC(=O)[C@H](CC(N)=O)NC(=O)[C@@H]1CCCN1C(=O)[C@H](CCCNC(=N)N)NC2=O | > 5 | 0.13
6 | CC[C@H](C)[C@@H]1NC(=O)[C@@H]2CSSC[C@@H]3NC(=O)[C@H](C(C)C)NC(=O)[C@H](CC(C)C)NC(=O)[C@H](CC(N)=O)NC(=O)[C@@H]4CCCN4C(=O)[C@H](CCCNC(=N)N)NC(=O)[C@H](CSSC[C@H](NC(=O)[C@@H](N)CC(=O)O)C(=O)N[C@@H](CC(C)C)C(=O)NCC(=O)N[C@@H](Cc4ccccc4)C(=O)N[C@@H](CCSC)C(=O)N[C@@H](CCCNC(=N)N)C(=O)N[C@@H](CCCCN)C(=O)N2)NC(=O)[C@H](CSSC[C@@H](C(=O)N[C@@H](CCCCN)C(=O)N[C@@H](Cc2ccc(O)cc2)C(=O)N[C@@H](CCCCN)C(=O)N[C@@H](Cc2ccccc2)C(N)=O)NC(=O)[C@H](Cc2c[nH]c4ccccc24)NC(=O)[C@H](CCCCN)NC(=O)[C@H](Cc2cnc[nH]2)NC(=O)[C@H]([C@@H](C)O)NC(=O)[C@H](CCCNC(=N)N)NC(=O)[C@H](CO)NC3=O)NC(=O)[C@H](CCCCN)NC(=O)[C@H](CC(=O)O)NC(=O)[C@H](CC(N)=O)NC(=O)[C@H](CC(=O)O)NC(=O)[C@@H]2CCCN2C1=O (H-DCLGFMRKCIPDNDKCCRPNLVCSRTHKWCKYKF-NH2; disulfide 2-17, 9-23, 16-30) | > 5 | 0.05

From ChEMBL document CHEMBL3797186, “Single Residue Substitutions That Confer Voltage-Gated Sodium Ion Channel Subtype Selectivity in the NaV1.7 Inhibitory Peptide GpTx-1” (J Med Chem, 2016)
